According to ChEMBL document CHEMBL4392863, “Spongian Diterpenes Including One with a Rearranged Skeleton from the Marine Sponge Spongia officinalis” (J Nat Prod, 2019):

Legend:
[1] = Cytotoxicity against mouse RAW264.7 cells assessed as reduction in cell viability incubated for 24 hrs by MTT assay; type: cell-based
RAW264.7 = assay: Anti-inflammatory activity in mouse RAW264.7 cells assessed as inhibition of LPS-induced NO production pre-incubated for 2 hrs before LPS stimulation for 24 hrs by nitrate/nitrite assay; type: functional, cell-based
In short: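 LPS-stimulated RAW264.7 macrophages were used following an earlier published protocol. Compounds from 30 mM DMSO stocks were diluted at room temperature to final test concentrations of 1−60 μM. NG-methyl-L-arginine acetate salt in DMSO served as the positive control. Inhibition of nitric oxide production was expressed as IC50.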

| SMILES | CC50 at 24 h [1] [µM] | IC50 (RAW264.7) [µM] |
| --- | --- | --- |
| CO[C@@H]1O[C@H](OC)C2=C1CC[C@H]1[C@@]2(CO)CC[C@@H]2[C@]1(C)CC(=O)[C@H](O)[C@]2(C)CO | > 60 | 22 |
| C[C@]12[C@@H](O)[C@]3(O)C(=O)OC[C@]3(C)[C@@H]1CC[C@@]1(CO)c3cocc3CC[C@@H]12 | > 60 | 32 |
| C[C@]12C[C@@H](O)C(=O)[C@](C)(CO)[C@@H]1CC[C@@]1(CO)c3cocc3CC[C@@H]12 | > 60 | > 60 |
| C[C@]12CC(=O)[C@H](O)[C@](C)(CO)[C@@H]1CC[C@@]1(CO)c3cocc3CC[C@@H]12 | > 60 | 20 |
| CC(=O)OC[C@@]12CC[C@@H]3[C@](C)(CC(=O)[C@@H](O)[C@]3(C)CO)[C@H]1CCc1cocc12 | > 60 | 12 |
| CC(=O)OC[C@@]12CC[C@@H]3[C@](C)(CC(=O)[C@H](O)[C@]3(C)CO)[C@H]1CCc1cocc12 | > 60 | 15 |
| CCO[C@H]1OC(=O)C2=C1[C@]1(CO)CC[C@@H]3[C@](C)(CC(=O)[C@H](O)[C@]3(C)CO)[C@H]1CC2 | > 60 | 12 |
| CNC(=N)NCCC[C@H](N)C(=O)O [TILARGININE ACETATE] | – | 17 |
